Results published in ChEMBL document CHEMBL3102739, “Synthesis and antiproliferative activity of conformationally restricted 1,2,3-triazole analogues of combretastatins in the sea urchin embryo model and against human cancer cell lines” (Bioorg Med Chem, 2014).

Columns and labels:
HT-29 = assay: Growth inhibition of human HT-29 cells after 48 hrs by SRB assay; format: functional; details: HT-29, 48 h
SK-MEL-28 = assay: Growth inhibition of human SK-MEL-28 cells after 48 hrs by SRB assay; format: functional; details: SK-MEL-28, 48 h
[1] = Growth inhibition of human SF539 cells after 48 hrs by SRB assay; format: functional; details: SF-539, 48 h
[2] = Growth inhibition of human EKVX cells after 48 hrs by SRB assay; format: functional
NCI-H322M = assay: Growth inhibition of human NCI-H322M cells after 48 hrs by SRB assay; format: functional
SF-268 = assay: Growth inhibition of human SF268 cells after 48 hrs by SRB assay; format: functional; details: SF-268, 48 h
Paracentrotus lividus [3] = assay: Antimitotic activity against sea urchin embryo model assessed as cleavage arrest of fertilized egg compound treated at 8 to 20 mins post-fertilization and 45 to 55 mins prior to first mitotic cycle completion measured 2.5 to 5.5 hrs post-fertilization; format: functional
In short: (§1)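 Fertilized eggs are exposed 8–20 min after fertilization to 2-fold decreasing concentrations. Stocks are 10 mM in DMSO, then diluted 10-fold in 95% EtOH; final DMSO is at most 0.05% and EtOH at most 1%. Embryos are kept as a monolayer, up to 2000 embryos/mL, in filtered seawater at room temperature. The value is the threshold concentration giving cleavage alteration, embryo death before hatching or full mitotic arrest. Duplicates were run.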

HOP-62 = assay: Growth inhibition of human HOP62 cells after 48 hrs by SRB assay; format: functional; details: HOP-62, 48 h
A498 = assay: Growth inhibition of human A498 cells after 48 hrs by SRB assay; format: functional; details: A498, 48 h
UACC-62 = assay: Growth inhibition of human UACC62 cells after 48 hrs by SRB assay; format: functional; details: UACC-62, 48 h
CCRF-CEM = assay: Growth inhibition of human CCRF-CEM cells after 48 hrs by SRB assay; format: functional
NCI-H226 = assay: Growth inhibition of human NCI-H226 cells after 48 hrs by SRB assay; format: functional; details: NCI-H226, 48 h
MOLT-4 = assay: Growth inhibition of human MOLT4 cells after 48 hrs by SRB assay; format: functional; details: MOLT-4, 48 h
HL-60(TB) = assay: Growth inhibition of human HL-60(TB) cells after 48 hrs by SRB assay; format: functional; details: HL-60, 48 h
A549 = assay: Growth inhibition of human A549 cells after 48 hrs by SRB assay; format: functional; details: A549, 48 h
K562 = assay: Growth inhibition of human K562 cells after 48 hrs by SRB assay; format: functional; details: K562, 48 h
SK-MEL-5 = assay: Growth inhibition of human SK-MEL-5 cells after 48 hrs by SRB assay; format: functional; details: SK-MEL-5, 48 h
SF-295 = assay: Growth inhibition of human SF295 cells after 48 hrs by SRB assay; format: functional; details: SF-295, 48 h
OVCAR-3 = assay: Growth inhibition of human OVCAR3 cells after 48 hrs by SRB assay; format: functional; details: OVCAR-3, 48 h
SNB-19 = assay: Growth inhibition of human SNB19 cells after 48 hrs by SRB assay; format: functional; details: SNB-19, 48 h
U-251 = assay: Growth inhibition of human U251 cells after 48 hrs by SRB assay; format: functional; details: U-251, 48 h
M14 = assay: Growth inhibition of human M14 cells after 48 hrs by SRB assay; format: functional; details: M14, 48 h
SK-MEL-2 = assay: Growth inhibition of human SK-MEL-2 cells after 48 hrs by SRB assay; format: functional; details: SK-MEL-2, 48 h
NCI-H23 = assay: Growth inhibition of human NCI-H23 cells after 48 hrs by SRB assay; format: functional; details: NCI-H23, 48 h
[4] = Growth inhibition of human RXF393 cells after 48 hrs by SRB assay; format: functional; details: RXF 393, 48 h
SW-620 = assay: Growth inhibition of human SW620 cells after 48 hrs by SRB assay; format: functional; details: SW-620, 48 h
KM12 = assay: Growth inhibition of human KM12 cells after 48 hrs by SRB assay; format: functional; details: KM12, 48 h
[5] = Growth inhibition of human OVCAR5 cells after 48 hrs by SRB assay; format: functional; details: OVCAR-5, 48 h
CAKI-1 = assay: Growth inhibition of human CAKI-1 cells after 48 hrs by SRB assay; format: functional; details: CAKI-1, 48 h
NCI-H522 = assay: Growth inhibition of human NCI-H522 cells after 48 hrs by SRB assay; format: functional; details: NCI-H522, 48 h
ACHN = assay: Growth inhibition of human ACHN cells after 48 hrs by SRB assay; format: functional
SNB-75 = assay: Growth inhibition of human SNB75 cells after 48 hrs by SRB assay; format: functional; details: SNB-75, 48 h
HCT-15 = assay: Growth inhibition of human HCT15 cells after 48 hrs by SRB assay; format: functional; details: HCT-15, 48 h
Malme-3M = assay: Growth inhibition of human MALME-3M cells after 48 hrs by SRB assay; format: functional
SN12C = assay: Growth inhibition of human SN12C cells after 48 hrs by SRB assay; format: functional
Paracentrotus lividus [6] = assay: Antimitotic activity against sea urchin embryo free-swimming blastula model assessed as embryo spinning compound treated at 8 to 10 hrs post-fertilization measured after 0.25 to 20 hrs; format: functional, Blastula stage
HCT-116 = assay: Growth inhibition of human HCT116 cells after 48 hrs by SRB assay; format: functional; details: HCT-116, 48 h
LOX IMVI = assay: Growth inhibition of human LOXIMVI cells after 48 hrs by SRB assay; format: functional
[7] = Growth inhibition of human UACC257 cells after 48 hrs by SRB assay; format: functional; details: UACC-257, 48 h
SK-OV-3 = assay: Growth inhibition of human SKOV3 cells after 48 hrs by SRB assay; format: functional; details: SK-OV-3, 48 h
[8] = Growth inhibition of human HCC2998 cells after 48 hrs by SRB assay; format: functional; details: HCC 2998, 48 h
OVCAR-8 = assay: Growth inhibition of human OVCAR8 cells after 48 hrs by SRB assay; format: functional; details: OVCAR-8, 48 h
IGROV-1 = assay: Growth inhibition of human IGROV1 cells after 48 hrs by SRB assay; format: functional; details: IGROV-1, 48 h
RPMI-8226 = assay: Growth inhibition of human RPMI8226 cells after 48 hrs by SRB assay; format: functional; details: RPMI-8226, 48 h
[9] = Growth inhibition of human UO31 cells after 48 hrs by SRB assay; format: functional; details: UO-31, 48 h
[10] = Growth inhibition of human OVCAR4 cells after 48 hrs by SRB assay; format: functional; details: OVCAR-4, 48 h
SR = assay: Growth inhibition of human SR cells after 48 hrs by SRB assay; format: functional
786-0 = assay: Growth inhibition of human 786-0 cells after 48 hrs by SRB assay; format: functional; details: 786-0, 48 h
NCI-H460 = assay: Growth inhibition of human NCI-H460 cells after 48 hrs by SRB assay; format: functional; details: NCI-H460, 48 h
COLO 205 = assay: Growth inhibition of human COLO205 cells after 48 hrs by SRB assay; format: functional; details: COLO 205, 48 h
TK-10 = assay: Growth inhibition of human TK10 cells after 48 hrs by SRB assay; format: functional; details: TK-10, 48 h
[11] = Growth inhibition of human HOP92 cells after 48 hrs by SRB assay; format: functional; details: HOP-92, 48 h
Paracentrotus lividus [12] = assay: Antimitotic activity against sea urchin embryo model assessed as cleavage alteration of fertilized egg compound treated at 8 to 20 mins post-fertilization and 45 to 55 mins prior to first mitotic cycle completion measured 2.5 to 5.5 hrs post-fertilization; format: functional; in short: as §1
B16 = assay: Cytotoxicity against mouse B16 cells by MTT assay; format: functional, cell-based

COc1ccc(/C=C\c2cc(OC)c(OC)c(OC)c2)cc1O [COMBRETASTATIN A4]
GI50 (HT-29): 100 nM | GI50 (SK-MEL-28): 8 nM | GI50 [1]: 3 nM | GI50 [2]: 86 nM | GI50 (NCI-H322M): 7 nM | GI50 (SF-268): 6 nM | EC (Paracentrotus lividus [3]): 0.01 µM | GI50 (HOP-62): 3 nM | GI50 (A498): 6 nM | GI50 (UACC-62): 6 nM | GI50 (CCRF-CEM): 3 nM | GI50 (NCI-H226): 4 nM | GI50 (MOLT-4): 3 nM | GI50 (HL-60(TB)): 2 nM | GI50 (A549): 16 nM | GI50 (K562): 2 nM | GI50 (SK-MEL-5): 4 nM | GI50 (SF-295): 4 nM | GI50 (OVCAR-3): 2 nM | GI50 (SNB-19): 4 nM | GI50 (U-251): 4 nM | GI50 (M14): 3 nM | GI50 (SK-MEL-2): 4 nM | GI50 (NCI-H23): 3 nM | GI50 [4]: 2 nM | GI50 (SW-620): 3 nM | GI50 (KM12): 5 nM | GI50 [5]: 100 nM | GI50 (CAKI-1): 26 nM | GI50 (NCI-H522): 2 nM | GI50 (ACHN): 6 nM | GI50 (SNB-75): 8 nM | GI50 (HCT-15): 4 nM | GI50 (Malme-3M): 20 nM | GI50 (SN12C): 6 nM | EC (Paracentrotus lividus [6]): 0.05 µM | GI50 (HCT-116): 3 nM | GI50 (LOX IMVI): 3 nM | GI50 [7]: 3 nM | GI50 (SK-OV-3): 59 nM | GI50 [8]: 63 nM | GI50 (OVCAR-8): 3 nM | GI50 (IGROV-1): 15 nM | GI50 (RPMI-8226): 3 nM | GI50 [9]: 19 nM | GI50 [10]: 14 nM | GI50 (SR): 3 nM | GI50 (786-0): 100 nM | GI50 (NCI-H460): 3 nM | GI50 (COLO 205): 100 nM | GI50 (TK-10): 100 nM | GI50 [11]: 3 nM | EC (Paracentrotus lividus [12]): 0.002 µM

COc1cc(/C=C\c2ccc(N)cc2)cc(OC)c1OC
IC50 (B16): 56000 nM
